An excerpt weighted towards active compounds, which were near 2.3% of everything screened.
HSP90 refold inh: inhibitors of HSP90 luciferase refolding in rabbit reticulocyte lysate. 290,000 compounds, 0.91% hits. luciferase refolding luminescence, 3 h. AID 1789. inhibition, % at 5.6 µM;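 active means inhibition above the screen-wide mean plus 3 SD, computed separately per campaign, cut at about 16% in these data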;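 further: inhibitors lower the luminescence because luciferase stays unfolded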
STAT1 inh: STAT1 signaling inhibition; NIH 3T3 STAT1-luciferase reporter, IFN-gamma, luminescence; inhibition, % at 5.5 µM; 200,000 compounds, 0.35% hits; AID 920;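 active means inhibition above a set limit, the mean inhibition across all tested compounds plus 3 SD, cut at about 34% in these data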
PPC-1+TRAIL kill: kills PPC-1 cancer cells in the presence of TRAIL; cell killing (% activity), % at 4 µM or 5 µM; PPC-1 cells + TRAIL, ATPLite viability luminescence; 220,000 compounds, 0.41% hits;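 active means cell killing above 50% in the first pass at 4 µM, then a duplicate retest at 5 µM averaging 50% or more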
TRAIL sens C8: caspase-8 TRAIL sensitization; NB7+C8 cells + TRAIL, ATPlite viability luminescence; inhibition (viability loss, TRAIL sensitization), % at 10 µM; 360,000 compounds, 1% hits;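 active means compounds causing at least 50% loss of cell viability in the single-dose screen, relative to plate controls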
STAT3 act-1: STAT3 signaling activation; activation (% of control), % at 5.6 µM; U3A cells, IL-6 STAT3-luciferase reporter, luminescence; 100% = signal with IL-6 EC80 alone; 190,000 compounds, 0.91% hits;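 active means activation above the screen-wide mean of compound activation plus 3 SD, cut at about 130% in these data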
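system = STAT3-luciferase reporter U3A cells | reagent = IL-6 stimulus at 33 ng/mL final | timing = 1 h compound pre-exposure, 6 h IL-6 stimulation, 37 °C | measured by = luminescence | evaluation = % activation versus median of IL-6-stimulated wells | control set = IL-6-only wells as 100% reference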
STAT3 blocker: reduces IL-6 driven STAT3 reporter signal; U3A cells, IL-6 STAT3-luciferase reporter, luminescence; host cell line lacks STAT1; inhibition, % at 5.5 µM; 190,000 compounds, 0.89% hits; AID 862;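 active means inhibition above the mean inhibition across all screened compounds plus 3 SD, cut at about 44% in these data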
STAT3 act-2: STAT3 activation, confirmation assay | potentiation (% of control), % at 5.7 µM | shares compounds with STAT3 act-1 | 1,200 compounds, 64% hits | U3A STAT3-luciferase reporter, IL-6 potentiation, luminescence; U3A cells lack STAT1; 100 means same as IL-6 alone | AID 1267;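 active means percent activation of the STAT3 luciferase reporter above a set limit taken from the earlier primary screen, cut at about 130% in these data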
NFkB act 2: counter-screen for STAT3 activators: NF-kappaB activation. shares compounds with STAT3 act-1. human cells, NF-kappaB reporter activation. activation (% of control), % at 5.7 µM. 1,200 compounds, 11% hits. AID 1309; in the data active means activation above about 120%;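 further: reporter induced by TNF-alpha stimulation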
STAT1 act STAT3c: counter-screen for STAT3 activators: STAT1 activation; shares compounds with STAT3 act-1; NIH 3T3 STAT1-luciferase reporter, IFN-gamma, luminescence; activation (% of control), % at 5.7 µM; 1,200 compounds, 13% hits; AID 1318;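 active means activation above the solvent-only control well mean plus 3 SD, set per screening run, cut at about 120% in these data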
Numbers stand for hits; i = inactive; nt = not tested or not shown.

SMILES | HSP90 refold inh | STAT1 inh | PPC-1+TRAIL kill | TRAIL sens C8 | STAT3 act-1 | STAT3 blocker | STAT3 act-2 | NFkB act 2 | STAT1 act STAT3c
COCCn1c(C)cc(C2=NNC(=Nc3ccc(Cl)cc3Cl)SC2)c1C | i | i | i | i | i | i | nt | nt | nt
Cc1ccc(NC(=O)c2cc(-n3cnnc3)ccc2Cl)cc1 | i | i | i | i | i | i | nt | nt | nt
O=C(O)c1cccc(NC(=O)c2ccccc2)c1 | nt | nt | nt | i | nt | nt | nt | nt | nt
Cc1cccc(C)c1NC(=O)C(c1cc2ccccc2o1)N1CCC(c2ccccc2)CC1 (centres undefined) | nt | nt | nt | i | nt | nt | nt | nt | nt
O=C1c2ccccc2C(=O)N1OCc1ccccc1 | i | i | i | i | 137 | i | i | i | i
CC(=O)Nc1ccc(S(=O)(=O)Nc2nc3ccccc3nc2N2CCc3ccccc3C2)cc1 | i | i | i | i | 137 | i | 140 | i | i
O=C(Cc1ccccc1)Nc1cccnc1 | i | i | i | i | i | i | nt | nt | nt
CC(=O)c1cc(C(=O)N2CCc3c([nH]c4ccccc34)C2C2CCCCC2)[nH]n1 (centres undefined) | i | i | i | i | 156.7 | i | 154.8 | i | i
CC1CCc2sc(C(=O)NCC3CCCO3)cc2C1 (centres undefined) | nt | nt | nt | i | nt | nt | nt | nt | nt
COc1ccc(-c2c[n+]3c(n2-c2ccccc2)CCCCC3)cc1 | i | i | i | i | i | i | nt | nt | nt
CN(C)c1ccc2c(c1)OC(N)=C(C#N)C2c1cccc(F)c1 (centres undefined) | i | i | i | i | 146 | i | i | 153 | i
COc1ccc(N(CC(=O)Nc2cc(Cl)ccc2OC)C2=NC3CS(=O)(=O)CC3S2)cc1 (centres undefined) | i | nt | nt | i | nt | nt | nt | nt | nt
Fc1cccc2sc(Nc3nc4c(F)cccc4s3)nc12 | i | i | i | i | 155.6 | i | 181.7 | 122.2 | i
Fc1cccc(-c2nnn3c2nc(Cl)c2ccccc23)c1 | i | i | i | i | 165.1 | i | 183.2 | i | i
CCSc1nc2c([nH]c3ccccc32)c(=O)n1C | i | i | i | i | i | i | nt | nt | nt
O=C(NCCCN1CCOCC1)c1ccc(CNS(=O)(=O)c2ccc(Br)cc2)cc1 | i | i | i | i | i | i | nt | nt | nt
N/C(=N\NC(=O)c1ccc(F)cc1)c1cc2ccccc2oc1=O | i | i | i | i | 146.5 | i | 142.1 | i | i
Nc1c(C(=O)c2ccc(Br)s2)oc2ccccc12 | i | i | i | i | 176.9 | i | 157.7 | i | i
COc1ccc(S(=O)(=O)N2CCN(c3ccccc3OC)CC2)cc1 | i | nt | nt | i | nt | nt | nt | nt | nt
O=C(Nc1nccs1)C1Cc2ccccc2CN1S(=O)(=O)c1ccc(F)cc1 (centres undefined) | i | i | i | i | 138.3 | i | i | 126.1 | 148.3
Cc1c(C(=O)NCc2ccccc2CN2CCCC2)oc2ccccc12 | nt | nt | nt | i | nt | nt | nt | nt | nt
Cc1ccc(C(=O)c2oc3ccccc3c2N)cc1 | i | i | i | i | 142.8 | i | i | i | i
COc1ccc(NC(=S)Nc2ccc(S(N)(=O)=O)cc2)c(OC)c1 | i | i | i | i | 136 | i | i | i | i
COc1ccc(C(C(=O)NCC2CCCO2)N(C(=O)Cn2nnc3ccccc32)c2ccc(NC(C)=O)cc2)c(OC)c1 (centres undefined) | i | nt | nt | i | nt | nt | nt | nt | nt
O=S(=O)(Nc1nc2ccccc2s1)c1ccc(Br)s1 | i | i | i | i | 142 | i | 134 | i | i
SMILES | HSP90 refold inh | STAT1 inh | PPC-1+TRAIL kill | TRAIL sens C8 | STAT3 act-1 | STAT3 blocker | STAT3 act-2 | NFkB act 2 | STAT1 act STAT3c
CCOC(=O)C1=NN(c2ccccc2)C(c2ccccc2)CC1=O (centres undefined) | i | i | i | i | 138.3 | i | i | i | i
CCn1cc(C(=O)N2CCc3ccccc32)c(=O)c2cc(S(=O)(=O)N3CCOCC3)ccc21 | i | i | i | i | 145.9 | i | i | i | i
Cc1ccc(S(=O)(=O)CC2CSc3nc(N)cc(=O)n32)cc1 (centres undefined) | i | i | i | i | i | i | nt | nt | nt
O=[N+]([O-])c1cccc(-c2cn3ccccc3n2)c1 | i | i | i | i | i | i | nt | nt | nt
COc1cccc(N=Nc2c(C)[nH]n(-c3ccccc3)c2=O)c1 | i | nt | nt | i | nt | nt | nt | nt | nt
CCN(C(=S)Nc1cccnc1)c1cccc2ccccc12 | i | i | i | i | 137 | i | i | i | i
CC1(O)N(CCC(=O)Nc2cccc(F)c2)C(=O)OC12CCCCC2 (centres undefined) | i | i | i | i | i | i | nt | nt | nt
COC(=O)c1n[nH]c2ccccc12 | i | i | i | i | 160 | i | 154 | i | i
COc1ccc(-c2cc(N3C(=O)Nc4ccccc4N3O)n[nH]2)cc1 | i | i | i | i | i | i | nt | nt | nt
CCOc1ccc(-n2c(SCC(=O)Nc3cc(C)on3)nc3c([nH]c4ccccc43)c2=O)cc1 | i | i | i | i | i | i | nt | nt | nt
CCc1ccc2c(c1)/C(=C/C(=O)c1cccs1)C(=O)N2 | i | i | i | i | i | i | nt | nt | nt
C/C(=N\Nc1nc2c(s1)CCCC2)c1ccc(Cl)cc1 | i | i | i | i | 158 | i | i | 122 | i
COc1ccc2[nH]c(C(=O)N/N=C/c3ccc(OC)c(O)c3)cc2c1 | i | nt | nt | i | nt | nt | nt | nt | nt
Cc1cc(-c2csc(Nc3ccccn3)n2)ccc1F | i | nt | nt | i | nt | nt | nt | nt | nt
O=C(CSc1nc(C2CC2)nc2ccccc12)N1c2ccccc2Sc2ccc(C(F)(F)F)cc21 | i | i | i | i | 145 | i | i | i | i
CCOc1ccc(C=Nc2cccc3ncccc23)cc1 | i | i | i | i | 148.9 | i | 147.8 | i | i
COc1ccc(NC(=O)c2sc(SC)nc2N)cc1 | i | i | i | i | 136.2 | i | 162.2 | 126.8 | 150.1
CCOC(=O)C(C(=O)Nc1nc2ccccc2s1)C1CCCCC1 (centres undefined) | i | i | i | i | 142.6 | i | i | i | i
CSCC[C@H](NC(=O)CCn1nnc2ccccc2c1=O)C(=O)O | i | i | i | i | 138.5 | i | i | i | i
S=C1NC2(CCCCC2)Nc2ccccc21 | i | i | i | i | 138 | i | i | i | i
COc1ccc(NC(=O)c2cccnc2Nc2ccccc2)cc1 | i | i | i | i | i | i | nt | nt | nt
Cc1cccc(NC(=O)CSc2nc3c([nH]c4ccccc43)c(=O)n2C)c1 | i | i | i | i | 146 | i | 135 | i | i
COc1ccccc1-n1c(-c2ccccc2)c[nH]c1=S | i | i | i | i | i | i | nt | nt | nt
